Residues, ends and D or L forms follow the SMILES beside them. *: point of attachment. X1 = O=C(CO[C@H]1O[C@H](CO)[C@@H](O)[C@H](O)[C@@H]1O)*
Experiments:
[1] = biological target: griffithsin (GRFT) (Griffithsia sp., UniProt P84801); type: binding
[2] = biological target: immobilized GRFT (Griffithsia sp., UniProt P84801); assay: SPR analysis of binding to immobilized GRFT; settings: run in triplicate; for association rate (kon) to GRFT (in words) / dissociation rate (koff) from GRFT (in words): SPR, immobilized GRFT; for binding response to immobilized GRFT (in words): SPR sensorgrams
immobilized GRFT, sequence (P84801 whole entry): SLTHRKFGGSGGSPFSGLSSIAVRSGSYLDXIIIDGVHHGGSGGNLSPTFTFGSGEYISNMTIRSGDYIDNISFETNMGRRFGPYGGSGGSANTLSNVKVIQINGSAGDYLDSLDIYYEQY
In short: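 Glycopeptide high-mannose mimetics with varied mannose valency and spacing were passed over immobilized griffithsin, with a nonglycosylated peptide as negative control. Runs were in triplicate. Sensorgrams and Langmuir binding curves were generated, and association and dissociation rates were assessed from the sensorgrams.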

[3] = isothermal titration calorimetry, binding to GRFT, value ± spread

griffithsin (GRFT), sequence (P84801 whole entry): as above

Row | Molecule | stoichiometry of binding to GRFT (rounded, as stated in text) ([1]; ITC) | n (stoichiometry of binding) [1, 3] | dissociation rate (koff) from GRFT (in words) [2] | other results
1 | NC(=O)[C@H](CCCCNC(=O)[C@H](CCCCNC(=O)CO[C@H]1O[C@H](CO)[C@@H](O)[C@H](O)[C@@H]1O)NC(=O)CO[C@H]1O[C@H](CO)[C@@H](O)[C@H](O)[C@@H]1O)NC(=O)[C@H](CCCCNC(=O)CO[C@H]1O[C@H](CO)[C@@H](O)[C@H](O)[C@@H]1O)NC(=O)CO[C@H]1O[C@H](CO)[C@@H](O)[C@H](O)[C@@H]1O [Compound 10] | 2 | 1.96 ± 0.09 | very slow koff rates | association rate (kon) to GRFT (in words) [2]: slower kon rates
2 | NC(=O)[C@H](CCCCNC(=O)CNC(=O)[C@H](CCCCNC(=O)CO[C@H]1O[C@H](CO)[C@@H](O)[C@H](O)[C@@H]1O)NC(=O)CO[C@H]1O[C@H](CO)[C@@H](O)[C@H](O)[C@@H]1O)NC(=O)CNC(=O)[C@H](CCCCNC(=O)CO[C@H]1O[C@H](CO)[C@@H](O)[C@H](O)[C@@H]1O)NC(=O)CO[C@H]1O[C@H](CO)[C@@H](O)[C@H](O)[C@@H]1O [Compound 11] | 1.5 | 1.45 ± 0.12 | very slow koff rates | association rate (kon) to GRFT (in words) [2]: slower kon rates
3 | CC(=O)N[C@@H](CCCCNC(=O)CO[C@H]1O[C@H](CO)[C@@H](O)[C@H](O)[C@@H]1O)C(=O)N[C@@H](CCCCNC(=O)CO[C@H]1O[C@H](CO)[C@@H](O)[C@H](O)[C@@H]1O)C(=O)N[C@@H](CCCCNC(=O)CO[C@H]1O[C@H](CO)[C@@H](O)[C@H](O)[C@@H]1O)C(N)=O [Compound 6] | – | 0.98 ± 0.11 | – | –
4 | CC(=O)N[C@@H](CCCCNC(=O)CO[C@H]1O[C@H](CO)[C@@H](O)[C@H](O)[C@@H]1O)C(=O)NCC(=O)N[C@@H](CCCCNC(=O)CO[C@H]1O[C@H](CO)[C@@H](O)[C@H](O)[C@@H]1O)C(=O)NCC(=O)N[C@@H](CCCCNC(=O)CO[C@H]1O[C@H](CO)[C@@H](O)[C@H](O)[C@@H]1O)C(N)=O [Compound 2] | 1 | 0.96 ± 0.24 | – | –
5 | CC(=O)N[C@@H](CCCCNC(=O)CO[C@H]1O[C@H](CO)[C@@H](O)[C@H](O)[C@@H]1O)C(=O)NCC(=O)NCC(=O)N[C@@H](CCCCNC(=O)CO[C@H]1O[C@H](CO)[C@@H](O)[C@H](O)[C@@H]1O)C(=O)NCC(=O)NCC(=O)N[C@@H](CCCCNC(=O)CO[C@H]1O[C@H](CO)[C@@H](O)[C@H](O)[C@@H]1O)C(N)=O [Compound 5] (Ac-K(X1)GGK(X1)GGK(X1)-NH2; N-terminus and C-terminus assumed) | – | 1.16 ± 0.25 | – | –
6 | CC(=O)N[C@@H](CCCNC(=O)CO[C@H]1O[C@H](CO)[C@@H](O)[C@H](O)[C@@H]1O)C(=O)N[C@@H](CCCNC(=O)CO[C@H]1O[C@H](CO)[C@@H](O)[C@H](O)[C@@H]1O)C(=O)N[C@@H](CCCNC(=O)CO[C@H]1O[C@H](CO)[C@@H](O)[C@H](O)[C@@H]1O)C(N)=O [Compound 7] | 1 | 0.94 ± 0.19 | – | –
7 | NC(=O)[C@H](CCCCNC(=O)[C@H](CCCCNC(=O)CNC(=O)CO[C@H]1O[C@H](CO)[C@@H](O)[C@H](O)[C@@H]1O)NC(=O)CNC(=O)CO[C@H]1O[C@H](CO)[C@@H](O)[C@H](O)[C@@H]1O)NC(=O)[C@H](CCCCNC(=O)CNC(=O)CO[C@H]1O[C@H](CO)[C@@H](O)[C@H](O)[C@@H]1O)NC(=O)CNC(=O)CO[C@H]1O[C@H](CO)[C@@H](O)[C@H](O)[C@@H]1O [Compound 12] | 1 | 1.08 ± 0.08 | – | Kd lower compared to glycopeptides 10 and 11 ([1]; ITC, Kd of 12 versus 10 and 11): approximately 30 fold
8 | chitobiose [reference compound] | – | – | – | binding response to immobilized GRFT (in words) [2]: Negligible binding
9 | CC(=O)N[C@@H](CNC(=O)CO[C@H]1O[C@H](CO)[C@@H](O)[C@H](O)[C@@H]1O)C(=O)N[C@@H](CNC(=O)CO[C@H]1O[C@H](CO)[C@@H](O)[C@H](O)[C@@H]1O)C(=O)N[C@@H](CNC(=O)CO[C@H]1O[C@H](CO)[C@@H](O)[C@H](O)[C@@H]1O)C(N)=O [Compound 8] | 1.5 | 1.38 ± 0.17 | by far the slowest dissociation rate | –
10 | CC(=O)N[C@@H](CCCCNC(=O)CO[C@H]1O[C@H](CO)[C@@H](O)[C@H](O)[C@@H]1O)C(=O)NCC(=O)N[C@@H](CCCCNC(=O)CO[C@H]1O[C@H](CO)[C@@H](O)[C@H](O)[C@@H]1O)C(=O)NCC(=O)N[C@@H](CCCCNC(=O)CO[C@H]1O[C@H](CO)[C@@H](O)[C@H](O)[C@@H]1O)C(=O)NCC(=O)N[C@@H](CCCCNC(=O)CO[C@H]1O[C@H](CO)[C@@H](O)[C@H](O)[C@@H]1O)C(N)=O [Compound 3] | – | 0.68 ± 0.03 | – | –
11 | pentamannoside [reference compound] | – | – | – | binding response to immobilized GRFT (in words) [2]: Negligible binding
12 | CC(=O)N[C@@H](CCCCNC(=O)CO[C@H]1O[C@H](CO)[C@@H](O)[C@H](O)[C@@H]1O)C(=O)NCC(=O)N[C@@H](CCCCNC(=O)CO[C@H]1O[C@H](CO)[C@@H](O)[C@H](O)[C@@H]1O)C(N)=O [Compound 1] | – | 1.56 ± 0.01 | – | binding response to immobilized GRFT (in words) [2]: weakest response of any of the glycopeptides
13 | CC(=O)N[C@@H](CCCCNC(=O)CO[C@H]1O[C@H](CO)[C@@H](O)[C@H](O)[C@@H]1O)C(=O)NCC(=O)N[C@@H](CCCCNC(=O)CO[C@H]1O[C@H](CO)[C@@H](O)[C@H](O)[C@@H]1O)C(=O)NCC(=O)N[C@@H](CCCCNC(=O)CO[C@H]1O[C@H](CO)[C@@H](O)[C@H](O)[C@@H]1O)C(=O)NCC(=O)N[C@@H](CCCCNC(=O)CO[C@H]1O[C@H](CO)[C@@H](O)[C@H](O)[C@@H]1O)C(=O)NCC(=O)N[C@@H](CCCCNC(=O)CO[C@H]1O[C@H](CO)[C@@H](O)[C@H](O)[C@@H]1O)C(=O)NCC(=O)N[C@@H](CCCCNC(=O)CO[C@H]1O[C@H](CO)[C@@H](O)[C@H](O)[C@@H]1O)C(N)=O [Compound 4] | 0.5 | 0.52 ± 0.05 | significantly slower rate than Km3G1 and Km4G1 | –
14 | CC(=O)N[C@@H]1[C@@H](O)[C@H](O[C@@H]2O[C@H](CO)[C@@H](O[C@@H]3O[C@H](CO[C@H]4O[C@H](CO[C@H]5O[C@H](CO)[C@@H](O)[C@H](O)[C@@H]5O[C@H]5O[C@H](CO)[C@@H](O)[C@H](O)[C@@H]5O)[C@@H](O)[C@H](O[C@H]5O[C@H](CO)[C@@H](O)[C@H](O)[C@@H]5O[C@H]5O[C@H](CO)[C@@H](O)[C@H](O)[C@@H]5O)[C@@H]4O)[C@@H](O)[C@H](O[C@H]4O[C@H](CO)[C@@H](O)[C@H](O)[C@@H]4O[C@H]4O[C@H](CO)[C@@H](O)[C@H](O)[C@@H]4O[C@H]4O[C@H](CO)[C@@H](O)[C@H](O)[C@@H]4O)[C@@H]3O)[C@H](O)[C@H]2NC(C)=O)[C@@H](CO)O[C@H]1NC(=O)C[C@H](N)C(=O)O [Compound 14, Man9GlcNAc2Asn, reference compound] | – | 1.39 ± 0.12 | slower koff rate than nonamannoside 13 | Kd [1, 3]: 540 ± 270 nM

Reference: article PMC6260803 (Angewandte Chemie (International ed. in English), 2015)
